Data taken from paper PMC12077508 (Science Advances, 2025).
pEC50: −log10 of the molar value.

Experiments:
OR8D1 = target: T1, OR8D1 (Homo sapiens, UniProt Q8WZ84); test: cAMPr fluorescence imaging in transfected HEK293T cells; type: cell-based
T1 sequence (Q8WZ84 1-308): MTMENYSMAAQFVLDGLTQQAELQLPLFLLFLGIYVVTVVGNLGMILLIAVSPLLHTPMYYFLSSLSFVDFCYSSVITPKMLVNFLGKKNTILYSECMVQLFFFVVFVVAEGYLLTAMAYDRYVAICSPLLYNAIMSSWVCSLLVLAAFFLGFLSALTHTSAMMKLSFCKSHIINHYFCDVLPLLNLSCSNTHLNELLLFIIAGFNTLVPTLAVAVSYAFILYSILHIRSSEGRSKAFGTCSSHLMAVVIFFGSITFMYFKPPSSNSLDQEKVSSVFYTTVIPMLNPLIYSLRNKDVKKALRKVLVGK

OR51E1 = target: T2, OR51E1 (Homo sapiens, UniProt Q8TCB6); test: cAMPr fluorescence imaging in transfected HEK293T cells; type: cell-based
T2 sequence (Q8TCB6 1-318): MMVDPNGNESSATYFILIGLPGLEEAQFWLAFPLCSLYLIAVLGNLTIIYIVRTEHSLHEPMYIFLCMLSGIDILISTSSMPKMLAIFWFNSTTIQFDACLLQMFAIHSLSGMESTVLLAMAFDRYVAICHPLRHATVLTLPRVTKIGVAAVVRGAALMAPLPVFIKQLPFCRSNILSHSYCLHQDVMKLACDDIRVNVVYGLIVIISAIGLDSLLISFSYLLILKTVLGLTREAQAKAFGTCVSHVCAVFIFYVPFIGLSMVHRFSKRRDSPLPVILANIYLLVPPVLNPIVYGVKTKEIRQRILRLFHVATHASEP
In short: (§1)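 HEK293T cells stably expressing the cpGFP-based cAMP sensor cAMPr, on collagen-coated glass dishes, transfected with Rho-tagged receptor (N-terminal 20 residues of bovine rhodopsin) plus RTP1S. Each odorant concentration was tested in a separate experiment, with or without fibronectin, and curves were fitted for EC50 and Hill coefficient.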

OR5K1 = target: T3, OR5K1 (Homo sapiens, UniProt Q8NHB7); test: as above; type: cell-based
T3 sequence (Q8NHB7 1-308): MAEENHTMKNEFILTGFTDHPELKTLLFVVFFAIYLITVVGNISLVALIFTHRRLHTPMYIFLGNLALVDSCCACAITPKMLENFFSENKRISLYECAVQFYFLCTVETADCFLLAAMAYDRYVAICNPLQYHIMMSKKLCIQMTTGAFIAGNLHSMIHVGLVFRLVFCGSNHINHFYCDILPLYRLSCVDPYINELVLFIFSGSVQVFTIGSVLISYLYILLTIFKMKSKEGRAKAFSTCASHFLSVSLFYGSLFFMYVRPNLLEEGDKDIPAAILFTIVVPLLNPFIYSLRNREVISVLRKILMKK
In short: as §1

OR2W1 = target: T4, OR2W1 (Homo sapiens, UniProt Q9Y3N9); test: cAMPr fluorescence imaging in transfected HEK293T cells; type: cell-based
T4 sequence (Q9Y3N9 1-320): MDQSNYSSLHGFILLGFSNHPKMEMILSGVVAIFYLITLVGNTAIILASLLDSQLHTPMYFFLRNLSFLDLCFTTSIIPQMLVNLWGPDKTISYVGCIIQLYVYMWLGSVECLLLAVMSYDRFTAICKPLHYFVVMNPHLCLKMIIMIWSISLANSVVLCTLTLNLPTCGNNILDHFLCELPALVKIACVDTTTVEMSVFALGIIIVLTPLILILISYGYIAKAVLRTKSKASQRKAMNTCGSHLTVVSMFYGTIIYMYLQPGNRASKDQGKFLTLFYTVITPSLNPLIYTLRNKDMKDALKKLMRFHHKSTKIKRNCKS

OR2J2 = target: T5, OR2J2 (Homo sapiens, UniProt O76002); test: cAMPr fluorescence imaging in transfected HEK293T cells; type: cell-based
T5 sequence (O76002 1-312): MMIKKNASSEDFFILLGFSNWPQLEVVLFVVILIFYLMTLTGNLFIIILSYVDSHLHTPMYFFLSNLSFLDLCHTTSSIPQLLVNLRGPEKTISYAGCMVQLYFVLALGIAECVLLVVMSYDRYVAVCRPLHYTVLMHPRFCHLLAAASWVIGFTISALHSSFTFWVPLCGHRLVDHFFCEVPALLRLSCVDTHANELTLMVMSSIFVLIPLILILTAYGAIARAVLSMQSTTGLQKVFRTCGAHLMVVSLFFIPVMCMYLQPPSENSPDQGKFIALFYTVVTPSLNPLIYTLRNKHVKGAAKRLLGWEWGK
In short: as §1

OR1D2; OR1D1 (Table 2) = OR1D2; OR1D1 (Table 2) (Homo sapiens, UniProt P34982); test: cell-based
Chain of OR1D2; OR1D1 (Table 2) (P34982 whole entry): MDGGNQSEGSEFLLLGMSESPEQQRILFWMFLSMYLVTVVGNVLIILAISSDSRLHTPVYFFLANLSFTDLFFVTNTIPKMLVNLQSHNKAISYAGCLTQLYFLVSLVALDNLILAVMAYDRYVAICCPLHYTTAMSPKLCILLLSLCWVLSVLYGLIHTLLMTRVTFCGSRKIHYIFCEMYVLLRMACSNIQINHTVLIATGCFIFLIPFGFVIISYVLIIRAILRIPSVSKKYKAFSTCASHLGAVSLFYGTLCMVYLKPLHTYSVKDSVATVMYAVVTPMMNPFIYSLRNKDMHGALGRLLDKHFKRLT

Olfr73 (mOR-EG) = target: T6, Olfr73 (mOR-EG) (Mus musculus, UniProt Q920P2); test: cAMPr fluorescence imaging in transfected HEK293T cells; type: cell-based
T6 sequence (Q920P2 1-313): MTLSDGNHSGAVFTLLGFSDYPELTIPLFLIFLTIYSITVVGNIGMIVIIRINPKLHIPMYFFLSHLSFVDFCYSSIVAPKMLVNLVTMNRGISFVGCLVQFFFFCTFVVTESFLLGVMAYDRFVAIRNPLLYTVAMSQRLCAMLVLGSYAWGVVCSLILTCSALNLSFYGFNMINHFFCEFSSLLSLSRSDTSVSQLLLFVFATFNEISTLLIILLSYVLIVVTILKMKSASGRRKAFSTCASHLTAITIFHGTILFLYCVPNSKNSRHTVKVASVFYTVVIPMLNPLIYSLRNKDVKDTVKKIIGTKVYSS

OR5AN1 = target: T7, OR5AN1 (Homo sapiens, UniProt Q8NGI8); test: as above; type: cell-based
T7 sequence (Q8NGI8 1-311): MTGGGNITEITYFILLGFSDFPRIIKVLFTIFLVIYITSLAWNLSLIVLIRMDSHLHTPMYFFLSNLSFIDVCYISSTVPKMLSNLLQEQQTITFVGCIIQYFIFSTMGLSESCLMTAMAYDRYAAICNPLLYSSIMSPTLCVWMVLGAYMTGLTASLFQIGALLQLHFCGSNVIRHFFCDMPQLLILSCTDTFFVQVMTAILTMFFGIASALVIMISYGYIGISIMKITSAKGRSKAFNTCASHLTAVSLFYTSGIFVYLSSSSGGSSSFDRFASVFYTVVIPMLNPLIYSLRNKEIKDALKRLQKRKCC

OR5P3 = target: T8, OR5P3 (Homo sapiens, UniProt Q8WZ94); test: cAMPr fluorescence imaging in transfected HEK293T cells; type: cell-based
T8 sequence (Q8WZ94 1-311): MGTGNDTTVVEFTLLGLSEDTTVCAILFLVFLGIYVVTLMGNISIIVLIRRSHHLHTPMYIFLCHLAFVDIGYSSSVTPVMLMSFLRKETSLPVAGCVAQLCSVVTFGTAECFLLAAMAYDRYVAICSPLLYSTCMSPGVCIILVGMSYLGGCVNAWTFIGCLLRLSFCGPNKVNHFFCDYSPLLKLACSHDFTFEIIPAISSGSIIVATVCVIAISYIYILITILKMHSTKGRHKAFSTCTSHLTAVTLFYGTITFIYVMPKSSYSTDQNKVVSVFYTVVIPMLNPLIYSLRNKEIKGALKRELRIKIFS
In short: as §1

SMILES: CC1=C(O)C(=O)CC1 [cyclotene]
- pEC50 (OR8D1): 2.96

SMILES: CC(C)CC(=O)O [isovaleric acid]
- pEC50 (OR51E1): 3.08

SMILES: Cc1nccnc1C [2,3-dimethyl pyrazine]
- pEC50 (OR5K1): 1.92

SMILES: CCCCCOC(C)=O [pentyl acetate]
- pEC50 (OR2W1): 4.36

SMILES: CCCCCCCC1CCC(=O)O1 (centres unmarked) [γ-undecalactone]
- pEC50 (OR2J2): 3.60
- pEC50 (OR1D2; OR1D1 (Table 2)): 3.82

SMILES: CC1=C(O)C(=O)OC1C (centres unmarked) [sotolon]
- pEC50 (OR8D1): 5.11

SMILES: C=CCc1ccc(O)c(OC)c1 [eugenol]
- pEC50 (Olfr73 (mOR-EG)): 3.81

SMILES: CC1CCCCCCCCCCCCC(=O)C1 (centres unmarked) [muscone]
- pEC50 (OR5AN1): 3.54

SMILES: COC(=O)c1ccccc1N [methyl anthranilate]
- pEC50 (OR5P3): 2.66

SMILES: OCCc1ccccc1 [β-phenylethyl alcohol]
- pEC50 (OR2W1): 2.82
